Measured values collected from several papers.
ST14: Suppressor of tumorigenicity 14 protein (ST14, Homo sapiens, UniProt Q9Y5Y6)
CDK2 with cyclin A2: Cyclin-dependent kinase 2, with cyclin A2 (CDK2, Homo sapiens, UniProt P24941)

CC(C)[C@@H](CC(=O)N[C@@H](CCCNC(=N)N)C(=O)c1nc2ccccc2s1)NC(=O)[C@H](Cc1cscn1)NC(=O)CCc1ccccc1
remaining activity (ST14; enzyme activity, inhibitor; 0.1 µM): 81%

COc1cc(-c2cncc3c2CN(C)Cc2cc(N4CCNCC4)ccc2-3)cc(OC)c1OC
remaining activity (Dual specificity protein kinase CLK3 (CLK3, Homo sapiens, UniProt P49761); enzyme activity, inhibitor; 1 µM): 103%

C=CC[C@H](NC(=O)[C@H](Cc1cscn1)NC(=O)CCc1ccccc1)C(=O)N[C@@H](CCCNC(=N)N)C(=O)c1nc2ccccc2s1
remaining activity (ST14; enzyme activity, inhibitor; 0.1 µM): 41%

CNc1ncc2c(/C=C/C(=O)N3CCC(OC)CC3)nn(Cc3cccc(C(F)(F)F)c3)c2n1
remaining activity (Mitogen-activated protein kinase 10 (MAPK10, Homo sapiens, UniProt P53779); enzyme activity, inhibitor, radiometric; 1 µM): 87%

CC(=O)Nc1c(N)nc(SCC(=O)N/N=C/c2ccc([N+](=O)[O-])cc2)[nH]c1=O
inhibition (CDK2 with cyclin A2; enzyme activity, inhibitor; 10 nM): 15%

Cc1cc([C@@H](C)Nc2ccccc2C(=O)O)c2nc(N3CCC(F)(F)CC3)c(C#N)c(=O)n2c1
remaining binding (Cyclin-dependent kinase 2 (CDK2, Homo sapiens, UniProt P24941); binding, competition with immobilised ligand; 10 µM): 98%

CC(=O)Nc1c(N)nc(SCC(=O)NN)[nH]c1=O
inhibition (CDK2 with cyclin A2; enzyme activity, inhibitor; 200 pM): 3.98%

CCC[C@H](NC(=O)[C@H](Cc1cscn1)NC(=O)CCc1ccccc1)C(=O)N[C@@H](CCCNC(=N)N)C(=O)c1nc2ccccc2s1
remaining activity (ST14; enzyme activity, inhibitor; 0.1 µM): 45%

CNC(=O)c1cc(Oc2ccc(NC(=O)Nc3ccc(Cl)c(C(F)(F)F)c3)cc2)ccn1
inhibition (CDK2 with cyclin A2; enzyme activity, inhibitor; 0.5 µM): 74%

C=CC(=O)N1CCC(COCC(=O)N2CCN(c3nc(-c4cnc(N)nc4C(F)F)nc(N4CCOC[C@@H]4C)n3)CC2)CC1
remaining binding (Mitogen-activated protein kinase kinase kinase kinase 1 (MAP4K1, Homo sapiens, UniProt Q92918); binding, competition with immobilised ligand; 1 µM): 100%
